Reference: publication PMC3558988 (Journal of Chemotherapy (Florence, Italy), 2013)
Blank lines part the entries; values can stand above or below the molecule they belong to.

Tests used:
[1] = tested on: three strains of S. aureus; test: MIC summary over the three test strains; type: cell-based, Staphylococcus aureus
Method in brief: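 Broth microdilution MICs per CLSI guidelines, run in triplicate, for the test compound and a panel of comparator antimicrobials including linezolid. Tested against the three S. aureus isolates used in the study (one MSSA, one CA-MRSA, one HA-MRSA).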

[2] = Plasma protein-binding by ultrafiltration; type: in vitro ADME; details: mouse plasma, 0·1 to 2 μg/ml
CA-MRSA = test: Neutropenic murine thigh infection model, single-dose response; type: in vivo, Staphylococcus aureus; details: 24 hours
MSSA ATCC 29213 = test: Neutropenic murine thigh infection model, efficacy and pharmacodynamics; type: in vivo, Staphylococcus aureus; details: oral, neutropenic mice, 24 hours
[3] = cited from earlier work
[4] = Pharmacokinetics after single oral doses in MSSA-infected neutropenic mice; type: in vivo; details: for fAUC0–24: free drug
[5] = tested on: CA-MRSA (No. 32, CDC type USA300, PVL-positive); test: MIC by broth microdilution; type: cell-based; details: Staphylococcus aureus

level of activity (MIC) greater than linezolid [1]: at least 500 fold
level of activity (MIC) greater than other antibacterials tested [1]: at least 32 fold
concentration dependence of protein binding [2]: no concentration-dependent binding
fAUC0–24 ([4]; 5 mg/kg single oral dose): 113 ng·h/mL
fAUC0–24 ([4]; 10 mg/kg single oral dose): 141 ng·h/mL
fAUC0–24 ([4]; 30 mg/kg single oral dose): 160 ng·h/mL
fAUC0–24 ([4]; 100 mg/kg single oral dose): 285 ng·h/mL
PK profile (dose proportionality of fAUC, fCmax, Tmax) ([4]; single oral doses 2·5-100 mg/kg): non-linear exposures
SMILES: Cc1c(CN(C)C(=O)/C=C/c2cnc3c(c2)CCC(=O)N3)oc2ccccc12 [AFN-1252]
dose giving marked reduction in bacterial count relative to time 0 (CA-MRSA; single oral dose): ≥ 10 mg/kg
doses giving reductions in total bacterial count of 1 log and greater compared to time 0 (MSSA ATCC 29213; MSSA): ≥ 20 mg/kg
dose at which reduction in MSSA growth rate began (MSSA ATCC 29213): 5 mg/kg
permeability ([3]; BCS): high
Biopharmaceutics Classification System class [3]: Class 2

MIC [5]: > 16 µg/mL
SMILES: CCC[C@@H]1C[C@@H](C(=O)N[C@@H]([C@H]2O[C@H](SC)[C@H](O)[C@@H](O)[C@H]2O)[C@H](C)Cl)N(C)C1 [Clindamycin]

MIC [5]: > 32 µg/mL
SMILES: CC[C@H]1OC(=O)[C@H](C)[C@@H](O[C@H]2C[C@@](C)(OC)[C@@H](O)[C@H](C)O2)[C@H](C)[C@@H](O[C@@H]2O[C@H](C)C[C@H](N(C)C)[C@H]2O)[C@](C)(O)C[C@@H](C)C(=O)[C@H](C)[C@@H](O)[C@]1(C)O [Erythromycin]

SMILES: CC(=O)NC[C@H]1CN(c2ccc(N3CCOCC3)c(F)c2)C(=O)O1 [Linezolid]
effect on bacterial growth (CA-MRSA; 10 and 40 mg/kg single oral dose): some suppression of growth
doses required to achieve consistent reductions in CFU (CA-MRSA; single oral dose): ≥ 100 mg/kg
